Data as given in ChEMBL document CHEMBL1137710, “Synthesis and in vitro antitumor activity of new quinoxaline derivatives” (2009).

Legend:
Type in all cases: functional
[1] = tested on: NCI-H460; assay: Anticancer activity against human NCI-H460 cells assessed as cell growth at 100 uM after 48 hrs by sulforhodamine B assay; conditions: NCI-H460, 48 h, read-out: Activity
[2] = tested on: MCF7; assay: Anticancer activity against human MCF7 cells assessed as cell growth at 100 uM after 48 hrs by sulforhodamine B assay; conditions: MCF7, 48 h, read-out: Activity
[3] = tested on: SF-268; assay: Anticancer activity against human SF268 cells assessed as cell growth at 100 uM after 48 hrs by sulforhodamine B assay; conditions: SF-268, 48 h, read-out: Activity
[4] = Growth inhibition of human […] cells after 48 hrs by sulforhodamine B assay
Outline: (§1)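 NCI 60-human-tumor-cell-line panel, with compounds tested over a 5-log dose range. Values are taken from dose-response curves as log10 molar concentrations: GI50 is 50% net growth inhibition, TGI is total growth inhibition, and LC50 is 50% net cell death.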

[5] = tested on: A549; assay: Growth inhibition of human A549 cells after 48 hrs by sulforhodamine B assay; conditions: A549, 48 h; outline: as §1
[6] = tested on: NCI-H23; assay: Growth inhibition of human NCI-H23 cells after 48 hrs by sulforhodamine B assay; conditions: NCI-H23, 48 h; outline: as §1
[7] = tested on: NCI-H460; assay: Growth inhibition of human NCI-H460 cells after 48 hrs by sulforhodamine B assay; conditions: NCI-H460, 48 h; outline: as §1
[8] = tested on: COLO 205; assay: Growth inhibition of human COLO205 cells after 48 hrs by sulforhodamine B assay; conditions: COLO 205, 48 h; outline: as §1
[9] = tested on: HCT-116; assay: Growth inhibition of human HCT116 cells after 48 hrs by sulforhodamine B assay; conditions: HCT-116, 48 h; outline: as §1
[10] = tested on: SW-620; assay: Growth inhibition of human SW620 cells after 48 hrs by sulforhodamine B assay; conditions: SW-620, 48 h
Outline: (§2)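 Run in the NCI 60-human-tumour-cell-line panel, tested over a 5-log dose range. Dose–response curves gave three values per cell line, each as a log10 molar concentration: GI50 (50% inhibition of net cell growth), TGI (total inhibition of net growth) and LC50 (50% net cell death). The mean graph midpoint is the arithmetic mean over all lines, with insensitive lines entered at the highest concentration tested.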

[11] = tested on: SF-268; assay: Growth inhibition of human SF268 cells after 48 hrs by sulforhodamine B assay; conditions: SF-268, 48 h; outline: as §1
[12] = tested on: SF-295; assay: Growth inhibition of human SF295 cells after 48 hrs by sulforhodamine B assay; conditions: SF-295, 48 h; outline: as §1
[13] = tested on: SNB-19; assay: Growth inhibition of human SNB19 cells after 48 hrs by sulforhodamine B assay; conditions: SNB-19, 48 h; outline: as §2
[14] = tested on: U-251; assay: Growth inhibition of human U251 cells after 48 hrs by sulforhodamine B assay; conditions: U-251, 48 h; outline: as §2
[15] = tested on: M14; assay: Growth inhibition of human M14 cells after 48 hrs by sulforhodamine B assay; conditions: M14, 48 h; outline: as §1
[16] = tested on: SK-MEL-28; assay: Growth inhibition of human SK-MEL-28 cells after 48 hrs by sulforhodamine B assay; conditions: SK-MEL-28, 48 h; outline: as §1
[17] = tested on: SK-MEL-5; assay: Growth inhibition of human SK-MEL-5 cells after 48 hrs by sulforhodamine B assay; conditions: SK-MEL-5, 48 h; outline: as §1
[18] = tested on: UACC-257; assay: Growth inhibition of human UACC257 cells after 48 hrs by sulforhodamine B assay; conditions: UACC-257, 48 h; outline: as §2
[19] = tested on: UACC-62; assay: Growth inhibition of human UACC62 cells after 48 hrs by sulforhodamine B assay; conditions: UACC-62, 48 h; outline: as §2
[20] = tested on: IGROV-1; assay: Growth inhibition of human IGROV1 cells after 48 hrs by sulforhodamine B assay; conditions: IGROV-1, 48 h; outline: as §1
[21] = tested on: OVCAR-4; assay: Growth inhibition of human OVCAR4 cells after 48 hrs by sulforhodamine B assay; conditions: OVCAR-4, 48 h; outline: as §1
[22] = tested on: OVCAR-8; assay: Growth inhibition of human OVCAR8 cells after 48 hrs by sulforhodamine B assay; conditions: OVCAR-8, 48 h; outline: as §1
[23] = tested on: SK-OV-3; assay: Growth inhibition of human SKOV3 cells after 48 hrs by sulforhodamine B assay; conditions: SK-OV-3, 48 h; outline: as §1
[24] = tested on: RXF 393; assay: Growth inhibition of human RXF393 cells after 48 hrs by sulforhodamine B assay; conditions: RXF 393, 48 h; outline: as §1
[25] = tested on: TK-10; assay: Growth inhibition of human TK10 cells after 48 hrs by sulforhodamine B assay; conditions: TK-10, 48 h; outline: as §2
[26] = tested on: PC-3; assay: Growth inhibition of human PC3 cells after 48 hrs by sulforhodamine B assay; conditions: PC-3, 48 h; outline: as §1
[27] = tested on: DU-145; assay: Growth inhibition of human DU145 cells after 48 hrs by sulforhodamine B assay; conditions: DU-145, 48 h; outline: as §1
[28] = tested on: MDA-MB-231; assay: Growth inhibition of human MDA-MB-231 cells after 48 hrs by sulforhodamine B assay; conditions: MDA-MB-231, 48 h; outline: as §1
[29] = tested on: MDA-MB-435; assay: Growth inhibition of human MDA-MB-435 cells after 48 hrs by sulforhodamine B assay; conditions: MDA-MB-435, 48 h; outline: as §1
[30] = tested on: MCF7; assay: Growth inhibition of human MCF7 cells after 48 hrs by sulforhodamine B assay; conditions: MCF7, 48 h; outline: as §1
[31] = read-out: pLC50 (the source's name) (converted)

**Q.** What does the source list for `COc1ccc(Sc2nc3cc(N)cc(N)c3nc2-c2ccccc2)cc1`?
**A.** growth at 100 µM [1]: 0%; growth at 100 µM [2]: 8%; growth at 100 µM [3]: 7%; GI50 [4]: 3.98 µM; LC50 [4]: > 100 µM; TGI ([4]; read-out: pTGI (converted)): 85.1 µM; GI50 [5]: 42.7 µM; LC50 [5]: > 100 µM; TGI ([5]; read-out: pTGI (converted)): > 100 µM; GI50 [6]: > 100 µM; LC50 (50% net cell kill concentration) [6]: > 100 µM; TGI ([6]; read-out: pTGI (converted)): > 100 µM; GI50 [7]: 20 µM; LC50 (50% net cell kill) [7]: > 100 µM; TGI ([7]; read-out: pTGI (converted)): > 100 µM; GI50 [8]: 19.5 µM; LC50 (50% net cell kill) [8]: > 100 µM; TGI ([8]; read-out: pTGI (converted)): > 100 µM; GI50 [9]: 14.8 µM; LC50 (concentration causing 50% net cell death) [9]: > 100 µM; TGI ([9]; read-out: pTGI (converted)): > 100 µM; GI50 [10]: 26.3 µM; CC50 [10, 31]: > 100 µM; TGI ([10]; read-out: pTGI (converted)): > 100 µM; GI50 [11]: > 100 µM; LC50 [11]: > 100 µM; TGI ([11]; read-out: pTGI (converted)): > 100 µM; GI50 [12]: > 100 µM; LC50 (50% net cell kill) [12]: > 100 µM; TGI ([12]; read-out: pTGI (converted)): > 100 µM; GI50 [13]: > 100 µM; LC50 [13]: > 100 µM; TGI ([13]; read-out: pTGI (converted)): > 100 µM; GI50 [14]: > 100 µM; LC50 (50% net cell kill) [14]: > 100 µM; TGI ([14]; read-out: pTGI (converted)): > 100 µM; GI50 [15]: > 100 µM; CC50 [15, 31]: > 100 µM; TGI ([15]; read-out: pTGI (converted)): > 100 µM; GI50 [16]: 24.5 µM; CC50 [16, 31]: > 100 µM; TGI ([16]; read-out: pTGI (converted)): > 100 µM; GI50 [17]: 24 µM; CC50 [17, 31]: > 100 µM; TGI ([17]; read-out: pTGI (converted)): > 100 µM; GI50 [18]: 43.7 µM; CC50 [18, 31]: > 100 µM; TGI ([18]; read-out: pTGI (converted)): > 100 µM; GI50 [19]: 38 µM; CC50 [19, 31]: > 100 µM; TGI ([19]; read-out: pTGI (converted)): > 100 µM; CC50 [20, 31]: > 100 µM; TGI ([20]; read-out: pTGI (converted)): > 100 µM; CC50 [21, 31]: > 100 µM; TGI ([21]; read-out: pTGI (converted)): > 100 µM; GI50 [22]: > 100 µM; CC50 [22, 31]: > 100 µM; TGI ([22]; read-out: pTGI (converted)): > 100 µM; GI50 [23]: 33.1 µM; CC50 [23, 31]: > 100 µM; TGI ([23]; read-out: pTGI (converted)): > 100 µM; GI50 [24]: 3.09 µM; CC50 [24, 31]: > 100 µM; TGI ([24]; read-out: pTGI (converted)): 17 µM; GI50 [25]: 12.9 µM; CC50 [25, 31]: 72.4 µM; TGI ([25]; read-out: pTGI (converted)): 30.2 µM; GI50 [26]: 1.74 µM; CC50 [26, 31]: 19.1 µM; TGI ([26]; read-out: pTGI (converted)): 5.13 µM; GI50 [27]: 16.2 µM; CC50 [27, 31]: 69.2 µM; TGI ([27]; read-out: pTGI (converted)): 33.1 µM; GI50 [28]: > 100 µM; CC50 [28, 31]: > 100 µM; TGI ([28]; read-out: pTGI (converted)): > 100 µM; GI50 [29]: > 100 µM; CC50 [29, 31]: > 100 µM; TGI ([29]; read-out: pTGI (converted)): > 100 µM; GI50 [30]: 16.6 µM; CC50 [30, 31]: > 100 µM; TGI ([30]; read-out: pTGI (converted)): > 100 µM
